From PubChem BioAssay
MC4R ag barr = human MC4R agonism via beta-arrestin; P32245; U2OS MC4R beta-arrestin complementation, luminescence; percent of melanotan II response, DMSO zero; activation, % at 8.9 µM; 360,000 tested, 0.98% active;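 active means activation above a per-plate cutoff, the mean activation of sample wells on that plate plus 3 SD, cut at about 8% in these data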
MC4R antag cAMP = antagonists of human melanocortin 4 receptor (MC4R) | P32245 | MC4R-expressing cells, MTII-stimulated cAMP, LANCE TR-FRET | inhibition, % at 6.5 µM | 360,000 tested, 0.48% active | AID 540295;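 active means inhibition above its plate's cutoff, the mean of tested wells on that plate plus 3 SD, cut at about 29% in these data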;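 further: 0% = Melanotan II alone and 100% = Melanotan II plus saturating MCL0020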
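System: U2OS cells stably expressing human melanocortin 4 receptor (MC4R). Reagent: Melanotan II challenge after compound preincubation. Doses: 6.5 µM. Times: 30-min compound, 1-h challenge, 1-h detection, room temperature. Measured by: TR-FRET with Eu-cAMP and labeled anti-cAMP, 671 nm. Replicates: singlicate.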
B2AR ag = activates human beta-2 adrenergic receptor causing internalization | P07550 | Am2.2-beta2AR cells, FAP receptor internalization, flow cytometry | response, % (no concentration beside the values) | 340,000 tested, 0.43% active;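 active means response above a set limit, near 3 SD of response in nonfluorescent compounds, cut at about 42% in these data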
TAAR1 agonist = human TAAR1 agonism; Q96RJ0; CHO RD-HGA16 TAAR1, Fluo-8 calcium fluorescence; vehicle wells 0%, saturating PEA agonist 100%; activation, % at 3 µM; 360,000 tested, 0.99% active;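 active means activation above the mean activation of all test compounds in the run plus 3 SD, cut at about 38% in these data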
Target sequence (Q96RJ0 whole entry, looked up): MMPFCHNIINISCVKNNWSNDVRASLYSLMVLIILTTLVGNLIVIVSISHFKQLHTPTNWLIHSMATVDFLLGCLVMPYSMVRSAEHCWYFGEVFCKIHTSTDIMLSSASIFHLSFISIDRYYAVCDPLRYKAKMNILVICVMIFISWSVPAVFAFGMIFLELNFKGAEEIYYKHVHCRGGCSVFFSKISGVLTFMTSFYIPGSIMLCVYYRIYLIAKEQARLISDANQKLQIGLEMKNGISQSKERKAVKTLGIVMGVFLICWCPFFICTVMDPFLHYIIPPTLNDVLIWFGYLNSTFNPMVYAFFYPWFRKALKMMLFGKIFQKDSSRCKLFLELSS
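Assay system – CHO-derived RD-HGA16 cells with stable Gα16 and human TAAR1 · Compound dosing – one-point dosing at 3 µM (nominal) · Incubation – 17-24 h seeding, 75 min 37 °C dye, 30 min RT · Measured by – kinetic Fluo-8 calcium fluorescence · Control set – DMSO vehicle as 0%, PEA at EC100 as 100% · Repeats – single well for each compound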
m5-HT2A agonist = mouse HTR2A agonism via beta-arrestin recruitment; P35363; CHO-K1 mHTR2A beta-arrestin complementation, luminescence; percent of 30 µM serotonin response; activation, % at 7.6 µM; 360,000 tested, 0.66% active; AID 624169;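 active means activation above a run cutoff, the mean activation of all tested compounds plus 3 SD, cut at about 14% in these data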;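 further: 0% = plate median of compound wells and 100% = 30 µM serotonin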
TAAR1 antag = human TAAR1 antagonism | inhibition, % at 3 µM | Q96RJ0 | AID 624466 | CHO RD-HGA16 TAAR1, Fluo-8 calcium fluorescence, antagonist | 360,000 tested, 1.5% active;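 active means inhibition above a per-plate cutoff, the mean inhibition of test compounds on that plate plus 3 SD, cut at about 49% in these data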;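 further: 0% = DMSO plus EC80 beta-PEA response and 100% = DMSO alone without agonist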
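System: RD-HGA16 CHO cells with stable hTAAR1 and Gα16 | Probe or stimulus: EC80 β-phenethylamine stimulus | Dosing: 3 µM, single point | Times: Dye loading 75 min at 37 °C, then 30 min room temperature | Measured by: Fluo-8 calcium-sensitive fluorescence | Read-out basis: % inhibition of agonist calcium response | Replicates: n of 1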
Beta2AR ag CP1 = human beta-2 adrenergic receptor agonism, cherry pick; shares compounds with B2AR ag; Am2.2-beta2AR cells, FAP surface receptor, flow cytometry; stronger effect = lower value; percent response (surface receptor), % at 10 µM; 1,100 tested, 25% active; AID 540358;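 active means surface receptor percent response at or below 58%, roughly 3 SD from nonfluorescent compounds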
B2AR FAP counter = counter-screen for beta-2AR agonists: fluorescence in Am2.2 cells | shares compounds with B2AR ag | FAP fluorogen flow cytometry, fluorescence counterscreen; stronger effect = lower value | calls only at 10 µM | 1,100 tested, under 10 active;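 active means percent response below a set limit in fluorescence channel 1 and below 50% in channel 8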
* = called active by the depositor. An excerpt weighted towards active compounds, which were near 4.3% of everything screened.

Screening CC1(C)CC(=O)C=C(c2ccc(COC(=O)c3ccc(Br)cc3)cc2)C1=O returned TAAR1 agonist 3.4 and TAAR1 antag 30.7.
Screening CCN1CCc2nc(N)oc2CC1 returned MC4R ag barr -0.4, MC4R antag cAMP 0.2, B2AR ag -10.1, TAAR1 agonist 8.0, m5-HT2A agonist 4.0 and TAAR1 antag -36.3.
For CSc1nc(SCCO)c2sc3nc(-c4ccco4)c4c(c3c2n1)CC(C)(C)OC4 the results were MC4R ag barr 0.6, MC4R antag cAMP 0.5, B2AR ag 99.5*, TAAR1 agonist 0.1, m5-HT2A agonist 12.3, TAAR1 antag 12.1, Beta2AR ag CP1 6.5* and B2AR FAP counter inactive.
`O=S(=O)(Nc1cccc2ncccc12)c1cccs1` gave MC4R ag barr -2.8, MC4R antag cAMP 10.4, B2AR ag 44.2*, m5-HT2A agonist -12.5, Beta2AR ag CP1 89.5 and B2AR FAP counter inactive.
Cc1ccc(N2C(=O)c3ccc(C(=O)N4CCN(c5ccc(C)c(C)c5)CC4)cc3C2=O)cc1 was read as MC4R ag barr -2.6, MC4R antag cAMP 0.0, B2AR ag 5.0, TAAR1 agonist 7.5, m5-HT2A agonist -3.5 and TAAR1 antag -31.3.
Screening CCNC(=O)C[C@@H]1CC[C@@H]2NC[C@@H](O)COC[C@H]2O1 returned TAAR1 agonist 2.3, m5-HT2A agonist 2.8 and TAAR1 antag -12.2.
`CCN1C(=O)[C@H]2[C@@H](c3ccc(C(F)(F)F)cc3)N[C@]3(CCCN(Cc4cccn4C)C3=O)[C@H]2C1=O` gave MC4R ag barr -1.0, MC4R antag cAMP 4.0, TAAR1 agonist -1.9, m5-HT2A agonist -3.0 and TAAR1 antag -1.0.
Cc1cc(C)nc(NS(=O)(=O)c2ccc(NC(=O)COc3ccccc3)cc2)n1 was read as MC4R ag barr 0.1, MC4R antag cAMP 14.6, B2AR ag 118.0*, TAAR1 agonist 8.2, m5-HT2A agonist 3.4, TAAR1 antag -4.5, Beta2AR ag CP1 122.4 and B2AR FAP counter inactive.
Screening Cc1ccc(NC(=O)CN(C)C(=O)Cn2nnc(-c3ccccc3C)n2)cc1 returned MC4R ag barr -0.6, MC4R antag cAMP 6.5, B2AR ag -1.5, TAAR1 agonist 7.5, m5-HT2A agonist 4.9 and TAAR1 antag -8.0.
Screening O=C(COC(=O)c1nc(Cl)ccc1Cl)NNC(=O)c1cccs1 returned MC4R ag barr -4.0, MC4R antag cAMP 6.1, B2AR ag -2.8, TAAR1 agonist 0.5, m5-HT2A agonist 0.4 and TAAR1 antag -3.5.
CC(=O)N1c2ccc(S(=O)(=O)N(C)c3cc(C)ccc3C)cc2CC1C (configuration not stated) was read as MC4R ag barr -0.3, MC4R antag cAMP 11.3, B2AR ag 2.8, TAAR1 agonist 2.0, m5-HT2A agonist 6.0 and TAAR1 antag 13.7.
For CC(C)N1CC(C(=O)Nc2cccc([N+](=O)[O-])c2)CC1=O (configuration not stated) the results were MC4R ag barr -1.8, MC4R antag cAMP -5.1, B2AR ag -5.5, TAAR1 agonist 0.3, m5-HT2A agonist 6.8 and TAAR1 antag -22.4.
`Cc1nc2ccc(Cl)cc2c(-c2ccccc2F)c1CC(=O)O` gave MC4R ag barr -1.2, MC4R antag cAMP -0.2, B2AR ag 5.8, TAAR1 agonist 2.8, m5-HT2A agonist 9.1 and TAAR1 antag -14.4.
